{"data": "Measured values pooled from the literature", "PDE4D": "3',5'-cyclic-AMP phosphodiesterase 4D (PDE4D, Homo sapiens, UniProt Q08499)", "CDK7 with cyclin H": "Cyclin-dependent kinase 7, with cyclin H (CDK7, Homo sapiens, UniProt P50613)", "Antigen peptide transporter 1/Antigen peptide transporter 2": "Antigen peptide transporter 1/Antigen peptide transporter 2 (Homo sapiens, UniProt Q03518+Q03519)", "TEAD4": "Transcriptional enhancer factor TEF-3 (TEAD4, Homo sapiens, UniProt Q15561)", "KCNH2": "Voltage-gated inwardly rectifying potassium channel KCNH2 (KCNH2, Homo sapiens, UniProt Q12809)", "note": "Protocols differ between the studies behind these lines."}
{"Structure (SMILES)": "CC(NC(C)(C)C)C(=O)c1cccc(Cl)c1 (centres unmarked)", "target": "Sodium-dependent dopamine transporter (Slc6a3, Rattus norvegicus, UniProt P23977)", "test": "transporter uptake, inhibitor, radiometric", "IC50 [nM]": 305}
{"Structure (SMILES)": "COc1cc(C(=O)NS(=O)(=O)c2ccccc2C)ccc1Cc1cn(C)c2ccc(NC(=O)OC3CCCC3)cc12", "target": "PDE4D", "test": "enzyme activity, inhibitor, radiometric", "IC50 [nM]": 5380}
{"Structure (SMILES)": "O=c1cc(-c2ccccc2)oc2c1ccc1occc12", "target": "CDK7 with cyclin H", "test": "enzyme activity, inhibitor, ADP detection", "IC50 [nM]": 4800}
{"Structure (SMILES)": "CC[C@H](C)[C@H](NC(=O)[C@H](CCCNC(=N)N)NC(=O)CN)C(=O)N[C@@H](CC(=O)O)C(=O)N[C@@H](CCCCN)C(=O)N1CCC[C@H]1C(=O)N[C@H](C(=O)N[C@@H](CC(C)C)C(=O)N[C@@H](C)C(=O)O)[C@@H](C)CC", "target": "Antigen peptide transporter 1/Antigen peptide transporter 2", "test": "ligand displacement", "IC50 [nM]": 5400}
{"Structure (SMILES)": "CSCC[C@H](NC(=O)[C@H](CCCNC(=N)N)NC(=O)[C@H](CCSC)NC(=O)[C@@H]1CCCN1C(=O)[C@H](CC(C)C)NC(=O)[C@H](CO)NC(=O)[C@H](C)NC(=O)[C@@H]1CCCN1C(=O)[C@@H](NC(=O)[C@H](CC(N)=O)NC(=O)[C@H](CO)NC(=O)[C@H](CO)NC(=O)[C@H](CCCCN)NC(=O)[C@@H]1CCCN1C(=O)[C@H](CC(N)=O)NC(=O)[C@H](CCSC)NC(=O)[C@@H](NC(=O)[C@H](CO)NC(=O)[C@H](CC(N)=O)NC(=O)[C@H](Cc1ccccc1)NC(=O)[C@H](CC(C)C)NC(=O)[C@H](CC(C)C)NC(=O)[C@H](CCC(=O)O)NC(=O)[C@H](CC(C)C)NC(=O)[C@H](CC(=O)O)NC(=O)[C@@H](NC(=O)[C@H](CCC(N)=O)NC(=O)[C@H](CO)NC(C)=O)[C@@H](C)O)C(C)C)C(C)C)C(=O)N[C@@H](CCCNC(=N)N)C(=O)N[C@@H](CC(N)=O)C(=O)N[C@@H](CC(C)C)C(=O)N1CCC[C@H]1C(=O)N[C@@H](CC(=O)O)C(=O)N[C@@H](CO)C(=O)N[C@@H](Cc1ccccc1)C(=O)N[C@@H](Cc1ccccc1)C(=O)N[C@@H](CCCCN)C(=O)N1CCC[C@H]1C(=O)N1CCC[C@H]1C(N)=O", "target": "TEAD4", "test": "protein-protein interaction, inhibitor, TR-FRET", "IC50 [nM]": 65}
{"Structure (SMILES)": "CC(C)C[C@H](NC(=O)[C@H](CCC(=O)O)NC(=O)[C@@H](NC(=O)[C@H](CO)NC(=O)[C@H](CCCCN)NC(=O)[C@H](CCC(N)=O)NC(=O)[C@H](Cc1ccc(O)cc1)NC(=O)[C@@H](N)CCCNC(=N)N)[C@@H](C)O)C(=O)O", "target": "Antigen peptide transporter 1/Antigen peptide transporter 2", "test": "ligand displacement", "IC50 [nM]": 100000}
{"Structure (SMILES)": "C[C@H]1COCCN1c1nc(NCc2cccnc2C(F)(F)F)c2cccnc2n1", "target": "KCNH2", "test": "ion current, inhibitor", "IC50 [nM]": "> 33300"}
{"Structure (SMILES)": "CC[C@H](C)[C@H](NC(=O)[C@H](CCCNC(=N)N)NC(=O)CN)C(=O)N[C@@H](CC(=O)O)C(=O)N[C@@H](CCCCN)C(=O)N1CCC[C@H]1C(=O)N[C@H](C(=O)N[C@@H](CC(C)C)C(=O)N[C@@H](CCCCN)C(=O)O)[C@@H](C)CC", "target": "Antigen peptide transporter 1/Antigen peptide transporter 2", "test": "ligand displacement", "IC50 [nM]": 2700}
{"Structure (SMILES)": "CC(C)c1cccc(=O)c(O)c1", "target": "eno (Escherichia coli, UniProt P0A6P9)", "test": "enzyme activity, inhibitor, absorbance", "IC50 [nM]": "8000 to 11000"}
{"Structure (SMILES)": "CC(C)C[C@H](NC(=O)[C@H](C)NC(=O)[C@H](C)NC(=O)[C@H](C)NC(=O)[C@H](C)NC(=O)[C@H](C)NC(=O)[C@H](C)NC(=O)[C@H](CCCNC(=N)N)NC(=O)[C@H](C)N)C(=O)O", "target": "Antigen peptide transporter 1/Antigen peptide transporter 2", "test": "ligand displacement", "IC50 [nM]": 900}
{"Structure (SMILES)": "CC[C@H](C)[C@H](NC(=O)[C@@H](NC(=O)[C@H](CC(N)=O)NC(=O)[C@H](CCCCN)NC(=O)[C@@H]1CCCN1C(=O)[C@H](CC(N)=O)NC(=O)[C@H](CCSC)NC(=O)[C@@H](NC(=O)[C@H](C)NC(=O)[C@H](CC(N)=O)NC(=O)[C@H](Cc1ccccc1)NC(=O)[C@H](CC(C)C)NC(=O)[C@H](C)NC(=O)[C@H](CCC(=O)O)NC(=O)[C@H](CC(C)C)NC(=O)[C@H](CC(=O)O)NC(=O)[C@@H](NC(=O)[C@H](CCC(=O)O)NC(=O)[C@H](CO)NC(C)=O)[C@@H](C)O)C(C)C)[C@@H](C)O)C(=O)N[C@H](C(=O)N1CCC[C@H]1C(=O)N1CCC[C@H]1C(=O)N[C@@H](CO)C(=O)N[C@H](C(=O)N1CCC[C@H]1C(=O)N[C@@H](CCSC)C(=O)N[C@@H](CCCNC(=N)N)C(=O)N[C@@H](CC(C)C)C(=O)N[C@@H](CCCNC(=N)N)C(=O)N[C@@H](CCCCN)C(=O)N[C@@H](CC(C)C)C(=O)N1CCC[C@H]1C(=O)N[C@@H](CC(=O)O)C(=O)N[C@@H](CO)C(=O)N[C@@H](Cc1ccccc1)C(=O)N[C@@H](Cc1ccccc1)C(=O)N[C@H](C(=O)N1CCC[C@H]1C(=O)N1CCC[C@H]1C(N)=O)[C@@H](C)O)C(C)C)C(C)C", "target": "TEAD4", "test": "protein-protein interaction, inhibitor, TR-FRET", "IC50 [nM]": 64}
{"Structure (SMILES)": "CC(C)[C@H](NC(=O)[C@H](C)N)C(=O)N[C@@H](C)C(=O)N[C@@H](C)C(=O)N[C@@H](C)C(=O)N[C@@H](C)C(=O)N[C@@H](C)C(=O)N[C@@H](C)C(=O)N[C@@H](C)C(=O)N[C@@H](CCCCN)C(=O)O", "target": "Antigen peptide transporter 1/Antigen peptide transporter 2", "test": "ligand displacement", "IC50 [nM]": 9400}
{"Structure (SMILES)": "O=c1c2ccccc2[nH]c(=S)n1-c1ccccc1", "target": "Prothrombin (F2, Homo sapiens, UniProt P00734)", "test": "enzyme activity, inhibitor", "IC50 [nM]": 92400}
{"Structure (SMILES)": "CCCCOc1ccc(C(=O)CCN2CCCCC2)cc1", "target": "PDE4D", "test": "enzyme activity, inhibitor, radiometric", "IC50 [nM]": 11300}
{"Structure (SMILES)": "CCCCCCCCCCCCCC(=O)O[C@@H]1[C@@H](C)[C@@]2(O)[C@@H](C=C(CO)C[C@]3(O)C(=O)C(C)=C[C@@H]23)[C@@H]2C(C)(C)[C@]12OC(C)=O", "target": "Proteinase-activated receptor 2 (F2RL1, Homo sapiens, UniProt P55085)", "test": "calcium signal, antagonist", "IC50 [nM]": 5.89}
{"Structure (SMILES)": "CN1[C@@H](CC(=O)c2ccccc2)CCC[C@H]1C[C@H](O)c1ccccc1", "target": "KCNH2", "test": "ligand displacement", "system": "HEK293", "conditions": "1 h, pH 7.4, cell membranes", "IC50 [nM]": 1500}
{"Structure (SMILES)": "COc1c(-c2ccc3c(c2)OCO3)oc2c(ccc3occc32)c1=O", "target": "CDK7 with cyclin H", "test": "enzyme activity, inhibitor, ADP detection", "IC50 [nM]": "> 50000"}
{"Structure (SMILES)": "CC(C)C[C@H](NC(=O)[C@H](CCC(=O)O)NC(=O)[C@@H](NC(=O)[C@H](CO)NC(=O)[C@H](CCCCN)NC(=O)[C@H](CCC(N)=O)NC(=O)[C@H](Cc1ccc(O)cc1)NC(=O)[C@H](C)NC(=O)[C@@H](N)CCCNC(=N)N)[C@@H](C)O)C(=O)O", "target": "Antigen peptide transporter 1/Antigen peptide transporter 2", "test": "ligand displacement", "IC50 [nM]": 400}
{"Structure (SMILES)": "CCc1c(C)nc(-c2ccc(Cl)s2)nc1Nc1ccc(CC(=O)O)cc1", "target": "3',5'-cyclic-AMP phosphodiesterase 4D (PDE4D, Homo sapiens, UniProt Q08499, S190D/S715A/S717A)", "test": "enzyme activity, inhibitor, fluorescence", "IC50 [nM]": 1570}
{"Structure (SMILES)": "CN1[C@@H](CCc2ccccc2)CCC[C@H]1CCc1ccccc1", "target": "KCNH2", "test": "ligand displacement", "system": "HEK293", "conditions": "1 h, pH 7.4, cell membranes", "IC50 [nM]": 238}
